Assay results published in ChEMBL document CHEMBL4699622, “Structural and Functional Study of the Klebsiella pneumoniae VapBC Toxin-Antitoxin System, Including the Development of an Inhibitor That Activates VapC” (J Med Chem, 2020).
Calls of active or inactive are those of the source. No cut-off for these calls is given here. Residues, ends and D or L forms follow the SMILES beside them.

Legend:
[1] = test system: Klebsiella pneumoniae; experiment: Binding affinity to Klebsiella pneumoniae MGH78578 N-terminal His6-tagged VapC expressed in Escherichia coli BL21(DE3) assessed as increase in RNAase activity measured after 1 hr using fluorophore-labelled RNA by spectrofluorimetric method
Outline: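 Free VapC (10 μM) was stripped of metals with 10 mM EDTA, then exchanged into purification buffer with 10 mM Mg²⁺. It was incubated without the VapB partner, with 40 U RNase inhibitor, in 20 mM HEPES pH 7.5 and 400 mM NaCl with quenched fluorophore-labelled RNA (5 pM final). Fluorescence was followed for 1 h at ex 490/em 520 nm.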

[2] = Inhibition of Klebsiella pneumoniae MGH78578 N-terminal His6-tagged VapB/C expressed in Escherichia coli BL21(DE3) protein-protein interaction assessed as activation of VapC-mediated RNAase activity measured after 1 hr using fluorophore-labelled RNA by spectrofluorimetric method
Outline: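 Small molecule (1, 3.16 and 10 μM) was added to 10 μM VapBC complex. The complex was EDTA-stripped and Mg²⁺-reloaded, with 40 U RNase inhibitor, in 20 mM HEPES pH 7.5 and 400 mM NaCl with 5 pM final quenched RNA. RNase fluorescence was monitored for 1 h at ex 490/em 520 nm. Activity was expressed relative to free VapC. Screening was done in triplicate.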

[3] = Binding affinity to Klebsiella pneumoniae MGH78578 N-terminal His6-tagged VapC expressed in Escherichia coli BL21(DE3) by isothermal titration calorimetry
Outline: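 Isothermal titration calorimetry was run at 25 °C with VapC, quantified by A280. Background was subtracted and the data were fitted to a single-site binding model.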

[4] = test system: Klebsiella pneumoniae; experiment: Inhibition of Klebsiella pneumoniae MGH78578 N-terminal His6-tagged VapB/C expressed in Escherichia coli BL21(DE3) protein-protein interaction assessed as activation of VapC-mediated RNAase activity at 100 uM measured after 1 hr using fluorophore-labelled RNA by spectrofluorimetric method
Outline: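 Peptide (100 μM) was added to purified VapBC complex (10 μM), pretreated with 10 mM EDTA and then 10 mM Mg²⁺. The reaction used 40 U RNase inhibitor, 20 mM HEPES pH 7.5, 400 mM NaCl and 5 pM final fluorophore/quencher RNA. RFU from released VapC was read over 1 h at ex 490/em 520 nm. Mean of three independent replicates ± SD.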

Activity [1] | IC50 [2] | inhibition [4] | Structure (SMILES) | Kd [3]
 |  | Active | CC[C@H](C)[C@H](NC(=O)[C@H](CC(C)C)NC(=O)[C@@H](NC(=O)[C@H](CC(N)=O)NC(=O)[C@@H](NC(=O)[C@@H](N)CC(=O)O)[C@@H](C)O)[C@@H](C)CC)C(=O)N[C@@H](CC(=O)O)C(=O)N[C@@H](CC(C)C)C(=O)N[C@@H](Cc1ccccc1)C(=O)O (H-DTNILIDLF-OH) | 
 |  | Active | CC[C@H](C)[C@H](NC(=O)[C@H](CC(C)C)NC(=O)[C@@H](NC(=O)[C@H](CC(N)=O)NC(=O)[C@@H](NC(=O)[C@@H](N)CC(=O)O)[C@@H](C)O)[C@@H](C)CC)C(=O)N[C@@H](CC(=O)O)C(=O)N[C@@H](CC(C)C)C(=O)N[C@@H](Cc1ccccc1)C(=O)N[C@@H](CO)C(=O)O (H-DTNILIDLFS-OH) | 
Active |  | Active | CSCC[C@H](NC(=O)CN)C(=O)N[C@@H](CCC(=O)O)C(=O)N[C@@H](Cc1ccc(O)cc1)C(=O)N[C@@H](C)C(=O)N[C@@H](CCCNC(=N)N)C(=O)N[C@@H](CCC(N)=O)C(=O)N[C@@H](CC(C)C)C(=O)O (H-GMEYARQL-OH) | 150 nM
Active |  | Active | CSCC[C@H](NC(=O)CN)C(=O)N[C@@H](CCC(=O)O)C(=O)N[C@@H](Cc1ccc(O)cc1)C(=O)N[C@@H](CCC(N)=O)C(=O)N[C@@H](CCCNC(=N)N)C(=O)N[C@@H](CCC(N)=O)C(=O)N[C@@H](CC(C)C)C(=O)O (H-GMEYQRQL-OH) | 110 nM
 |  | Active | CC[C@H](C)[C@H](NC(=O)[C@H](CC(C)C)NC(=O)[C@@H](NC(=O)[C@H](CC(N)=O)NC(=O)[C@@H](N)[C@@H](C)O)[C@@H](C)CC)C(=O)N[C@@H](CC(=O)O)C(=O)N[C@@H](CC(C)C)C(=O)N[C@@H](Cc1ccccc1)C(=O)O (H-TNILIDLF-OH) | 
 |  | Active | CC[C@H](C)[C@H](NC(=O)[C@H](CC(C)C)NC(=O)[C@@H](NC(=O)[C@H](CC(N)=O)NC(=O)[C@@H](N)[C@@H](C)O)[C@@H](C)CC)C(=O)N[C@@H](CC(=O)O)C(=O)N[C@@H](CC(C)C)C(=O)N[C@@H](Cc1ccccc1)C(=O)N[C@@H](CO)C(=O)O (H-TNILIDLFS-OH) | 

Continued, compound first:

Structure (SMILES) | Activity [1] | IC50 [2] | inhibition [4] | Kd [3]
NC(=O)NC(=O)CCN1CCC(C(=O)c2ccc(O)cc2)CC1 | inactive | 420 nM |  | 22 nM
CCC1Oc2cc(S(=O)(=O)N3CCCC(C(=O)Nc4ccc(F)cc4)C3)c(C)cc2NC1=O (configuration not stated) | inactive | 400 nM |  | 22 nM
CSCC[C@H](NC(=O)CN)C(=O)N[C@@H](CCC(=O)O)C(=O)N[C@@H](C)C(=O)N[C@@H](C)C(=O)N[C@@H](CCCNC(=N)N)C(=O)N[C@@H](CCC(N)=O)C(=O)N[C@@H](CC(C)C)C(=O)O (H-GMEAARQL-OH) | Active |  |  | 
CSCC[C@H](NC(=O)CN)C(=O)N[C@@H](CCC(=O)O)C(=O)N[C@@H](C)C(=O)N[C@@H](CCC(N)=O)C(=O)N[C@@H](CCCNC(=N)N)C(=O)N[C@@H](CCC(N)=O)C(=O)N[C@@H](CC(C)C)C(=O)O (H-GMEAQRQL-OH) | Active |  | Active | 170 nM
CSCC[C@H](NC(=O)CN)C(=O)N[C@@H](CCC(=O)O)C(=O)N[C@@H](Cc1ccc(O)cc1)C(=O)N[C@@H](CCC(N)=O)C(=O)N[C@@H](CCCNC(=N)N)C(=O)N[C@@H](CCC(N)=O)C(=O)N[C@@H](CC(C)C)C(=O)N[C@@H](CCCNC(=N)N)C(=O)O (H-GMEYQRQLR-OH) | Active |  |  | 
CSCC[C@H](NC(=O)CN)C(=O)N[C@@H](CCC(=O)O)C(=O)N[C@@H](Cc1ccc(O)cc1)C(=O)N[C@@H](CCC(N)=O)C(=O)N[C@@H](CCCNC(=N)N)C(=O)N[C@@H](CCC(N)=O)C(=O)N[C@@H](CC(C)C)C(=O)N[C@@H](CCCNC(=N)N)C(=O)N[C@@H](CCCCN)C(=O)O (H-GMEYQRQLRK-OH) | Active |  |  | 
